Activity calls are given as the source filed them. The calls are words filed in the database; no cut-off is given here.
Columns and labels:
Oryctolagus cuniculus [1] = species: Oryctolagus cuniculus; assay: Toxicity in hypercholesterolemic rabbit model assessed as effect on TSH level; format: organism-based; conditions: in vivo
Homo sapiens [2] = assay: Toxicity in healthy human with mildly elevated LDL-C level assessed as effect on vital signs at 5 to 200 mg, po qd for 2 weeks by multiple ascending dose study; format: organism-based; conditions: in vivo, 336 h
Procedure, shortened: (§1)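 Multiple ascending dose study after single ascending dose study. Healthy subjects with LDL-C >110 mg/dL received once daily oral doses of 5 to 200 mg for 2 weeks. Safety and tolerability were assessed, covering QT interval, heart rate, vital signs and liver enzymes.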

Rattus norvegicus [3] = species: Rattus norvegicus; assay: Toxicity in hypercholesterolemic rat model assessed as effect on central thyroid axis; format: organism-based; conditions: in vivo
Homo sapiens [4] = assay: Antidyslipidemic activity in healthy human with mildly elevated LDL-C level assessed as reduction in LDL-C at 50 to 200 mg, po qd for 2 weeks by multiple ascending dose study relative to placebo control; format: functional; parameters: scale not given: the % may be the effect or the level left
Procedure, shortened: (§2)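 Multiple ascending dose study lasting 2 weeks, run after a single ascending dose study. Healthy subjects with LDL-C >110 mg/dL took oral doses once daily from 5 to 200 mg. Safety, thyroid axis measures (free T4, free T3, TSH), heart rate, QT and liver enzymes were monitored. Lipid changes were compared with placebo.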

Homo sapiens [5] = assay: Toxicity in healthy human with mildly elevated LDL-C level assessed as reversible reduction in free T4 level at 200 mg, po qd for 2 weeks; format: organism-based; parameters: scale not given: the % may be the effect or the level left; conditions: in vivo, 336 h
Procedure, shortened: (§3)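 Healthy subjects with LDL-C >110 mg/dL received once daily oral doses for 2 weeks in a multiple ascending dose study. Free T3, free T4 and TSH were compared with placebo.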

Oryctolagus cuniculus [6] = assay: Antidyslipidemic activity in hypercholesterolemic rabbit model assessed as reduction in lipid level in coadministered with atorvastatin; format: functional, organism-based
[7] = Half life in rat at 5 mg/kg, iv; format: ADME, organism-based; parameters: dose 5 mg/kg, route intravenous; conditions: in vivo
Procedure, shortened: (§4)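 Rat pharmacokinetics after a 5 mg/kg dose given iv, or given orally as a suspension. Values are means with SD from N = 3 rats.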

Homo sapiens [8] = assay: Toxicity in healthy human with mildly elevated LDL-C level assessed as adverse events at 5 to 200 mg, po qd for 2 weeks by multiple ascending dose study; format: organism-based; conditions: in vivo, 336 h; procedure, shortened: as §2
Homo sapiens [9] = assay: Antidyslipidemic activity in healthy human with mildly elevated LDL-C level assessed as reduction in lipids at 80 mg, po qd; format: functional, organism-based
Homo sapiens [10] = assay: Toxicity in healthy human with mildly elevated LDL-C level assessed as effect on effect on liver enzymes at 5 to 200 mg, po qd for 2 weeks by multiple ascending dose study; format: organism-based; conditions: in vivo, 336 h; procedure, shortened: as §1
[11] = AUC in rat at 5 mg/kg, po; format: ADME, organism-based; parameters: dose 5 mg/kg, route oral; conditions: plasma
Homo sapiens [12] = assay: Antidyslipidemic activity in healthy human with mildly elevated LDL-C level assessed as reduction in triglyceride at 50 to 200 mg, po qd for 2 weeks by multiple ascending dose study relative to placebo control; format: functional; parameters: scale not given: the % may be the effect or the level left; procedure, shortened: as §2
Mus musculus [13] = assay: Antidyslipidemic activity in diet-induced obese C57Bl/6J mouse model assessed as reduction in liver triglycerides at 0.3 to 10 mg/kg, po administered daily for 23 days; format: functional, organism-based
Procedure, shortened: (§5)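 C57Bl/6J mice aged six weeks were fed a high fat diet for 34 weeks. Body weight and food intake were monitored. BMD and body composition were assessed on day 22, and laboratory assessments were made at study end.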

Rattus norvegicus [14] = species: Rattus norvegicus; assay: Toxicity in hypercholesterolemic rat model assessed as effect on TSH level; format: organism-based; conditions: in vivo
[15] = Oral bioavailability in rat at 5 mg/kg; format: ADME, organism-based; conditions: in vivo; procedure, shortened: as §4
Homo sapiens [16] = assay: Toxicity in healthy human with mildly elevated LDL-C level assessed as effect on TSH level at 100 to 200 mg, po qd for 2 weeks; format: organism-based; conditions: in vivo, 336 h; procedure, shortened: as §3
[17] = Fraction unbound in human; format: ADME, organism-based; conditions: in vivo
Cytochrome P450 2C19 = Cytochrome P450 2C19 (Homo sapiens, UniProt P33261); assay: Inhibition of CYP2C19 (unknown origin); format: ADME
Chain of Cytochrome P450 2C19 (P33261 whole entry): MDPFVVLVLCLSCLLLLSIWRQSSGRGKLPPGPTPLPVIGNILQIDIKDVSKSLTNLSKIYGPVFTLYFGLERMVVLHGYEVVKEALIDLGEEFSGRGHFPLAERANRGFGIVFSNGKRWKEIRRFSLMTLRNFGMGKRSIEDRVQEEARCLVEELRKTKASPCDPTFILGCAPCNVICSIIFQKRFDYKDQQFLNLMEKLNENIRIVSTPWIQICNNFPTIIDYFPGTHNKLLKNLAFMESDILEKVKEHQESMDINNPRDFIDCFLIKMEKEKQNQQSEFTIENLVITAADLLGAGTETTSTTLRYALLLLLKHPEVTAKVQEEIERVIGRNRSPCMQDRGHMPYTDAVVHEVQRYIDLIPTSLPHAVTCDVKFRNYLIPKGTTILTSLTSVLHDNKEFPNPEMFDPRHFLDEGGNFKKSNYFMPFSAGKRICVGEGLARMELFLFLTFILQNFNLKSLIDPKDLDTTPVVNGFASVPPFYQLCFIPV
Procedure, shortened: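 Time-dependent inhibition of the same enzyme was also assessed, with and without NADPH.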

Oryctolagus cuniculus [18] = species: Oryctolagus cuniculus; assay: Toxicity in hypercholesterolemic rabbit model assessed as effect on central thyroid axis; format: organism-based; conditions: in vivo
Oryctolagus cuniculus [19] = species: Oryctolagus cuniculus; assay: Antidyslipidemic activity in hypercholesterolemic rabbit model assessed as reduction in liver triglycerides; format: functional, organism-based
[20] = Clearance in rat at 5 mg/kg, iv; format: ADME, organism-based; parameters: dose 5 mg/kg, route intravenous; conditions: in vivo; procedure, shortened: as §4
Rattus norvegicus [21] = species: Rattus norvegicus; assay: Antidyslipidemic activity in hypercholesterolemic rat model assessed as reduction in liver triglycerides; format: functional, organism-based
Oryctolagus cuniculus [22] = species: Oryctolagus cuniculus; assay: Antidyslipidemic activity in hypercholesterolemic rabbit model assessed as reduction in non-HDL-C level; format: functional, organism-based
Cytochrome P450 3A4 = Cytochrome P450 3A4 (Homo sapiens, UniProt P08684); assay: Inhibition of CYP3A4 (unknown origin); format: ADME
Chain of Cytochrome P450 3A4 (P08684 whole entry): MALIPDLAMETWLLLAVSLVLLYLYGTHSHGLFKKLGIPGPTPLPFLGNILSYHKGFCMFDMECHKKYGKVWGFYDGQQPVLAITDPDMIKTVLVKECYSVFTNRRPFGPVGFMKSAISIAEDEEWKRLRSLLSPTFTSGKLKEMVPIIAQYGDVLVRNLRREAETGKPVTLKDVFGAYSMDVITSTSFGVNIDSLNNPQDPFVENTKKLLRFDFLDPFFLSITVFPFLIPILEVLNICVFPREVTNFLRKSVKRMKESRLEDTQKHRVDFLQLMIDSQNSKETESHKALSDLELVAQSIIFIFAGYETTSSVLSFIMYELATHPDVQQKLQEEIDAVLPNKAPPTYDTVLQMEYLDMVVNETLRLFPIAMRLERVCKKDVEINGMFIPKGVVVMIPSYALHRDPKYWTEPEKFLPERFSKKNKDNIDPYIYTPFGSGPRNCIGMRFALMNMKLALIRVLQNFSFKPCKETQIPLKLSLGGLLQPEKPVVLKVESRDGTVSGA

[23] = Tmax in rat at 5 mg/kg, po; format: ADME, organism-based; parameters: dose 5 mg/kg, route oral; conditions: in vivo; procedure, shortened: as §4
[24] = AUC in rat at 5 mg/kg, iv; format: ADME, organism-based; parameters: dose 5 mg/kg, route intravenous; conditions: plasma
[25] = Half life in rat at 5 mg/kg, po; format: ADME, organism-based; parameters: dose 5 mg/kg, route oral; conditions: in vivo; procedure, shortened: as §4
Mus musculus [26] = assay: Toxicity in diet-induced obese C57Bl/6J mouse model assessed as effect on bone mineral density at 0.3 to 10 mg/kg, po administered daily for 23 days; format: organism-based; parameters: dose 0.3-10 mg/kg, route oral; conditions: in vivo; procedure, shortened: as §5
Homo sapiens [27] = assay: Toxicity in healthy human with mildly elevated LDL-C level assessed as central thyroid axis dysfunction at 5 to 200 mg, po qd for 2 weeks by multiple ascending dose study; format: organism-based; conditions: in vivo, 336 h; procedure, shortened: as §2
Rattus norvegicus [28] = assay: Toxicity in thyroidectomized rat assessed as T3 activity at 37.5 mg/kg, ip measured after 6 hrs; format: organism-based; parameters: dose 37.5 mg/kg, route intraperitoneal; conditions: in vivo
Procedure, shortened: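 Thyroidectomized rats, 4 per group, dosed ip at 5, 20 and 37.5 mg/kg in 4% DMSO, 15% PEG-400 and 81% of 30% HPBCD in phosphate buffer. Cardiac α-MHC hnRNA was measured 6 h post-dose and expressed relative to euthyroid or T3-treated full activity. Plasma exposure was measured at 6 h.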

[29] = Plasma concentration in thyroidectomized rat at 20 mg/kg, ip measured after 6 hrs; format: ADME, organism-based; parameters: dose 20 mg/kg, route intraperitoneal
Procedure, shortened: (§6)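 Thyroidectomized rats were dosed intraperitoneally at 5, 20 or 37.5 mg/kg, with 4 rats per group. Vehicle was 4% DMSO, 15% PEG-400 and 81% of 30% HPBCD in phosphate buffer. Cardiac α-MHC hnRNA, in arbitrary units, and plasma concentration were measured 6 h after dosing. Comparators were untreated thyroidectomized rats and euthyroid rats.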

[30] = Plasma concentration in thyroidectomized rat at 37.5 mg/kg, ip measured after 6 hrs; format: ADME, organism-based; parameters: dose 37.5 mg/kg, route intraperitoneal; procedure, shortened: as §6
Homo sapiens [31] = assay: Toxicity in healthy human with mildly elevated LDL-C level assessed as reversible reduction in free T4 level at 100 mg, po qd for 2 weeks; format: organism-based; parameters: scale not given: the % may be the effect or the level left; conditions: in vivo, 336 h; procedure, shortened: as §3
Mus musculus [32] = species: Mus musculus; assay: Antidyslipidemic activity in diet-induced obese C57Bl/6J mouse model assessed as lowering glucose level to near normal level; format: functional, organism-based
Mus musculus [33] = species: Mus musculus; assay: Antidyslipidemic activity in diet-induced obese C57Bl/6J mouse model assessed as improvement of insulin sensitivity; format: functional, organism-based
Rattus norvegicus [34] = assay: Cmax in rat at 5 mg/kg, po; format: ADME, organism-based; parameters: dose 5 mg/kg, route oral; conditions: in vivo; procedure, shortened: as §4
[35] = Plasma concentration in thyroidectomized rat at 5 mg/kg, ip measured after 6 hrs; format: ADME, organism-based; parameters: dose 5 mg/kg, route intraperitoneal; procedure, shortened: as §6
Mus musculus [36] = assay: Toxicity in diet-induced obese C57Bl/6J mouse model assessed as effect on kidney size at 0.3 to 10 mg/kg, po administered daily for 23 days; format: organism-based; parameters: dose 0.3-10 mg/kg, route oral; conditions: in vivo; procedure, shortened: as §5
Caco-2 [37] = assay: Permeability from basolateral to apical side of human Caco2 cells; format: ADME, cell-based
Caco-2 [38] = assay: Permeability from apical to basolateral side of human Caco2 cells; format: ADME, cell-based
[39] = Volume of distribution at steady state in rat at 5 mg/kg, iv; format: ADME, organism-based; parameters: dose 5 mg/kg, route intravenous; conditions: in vivo, read-out: Vdss
Procedure, shortened: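 Rats, N = 3, dosed iv at 5 mg/kg in parallel with a 5 mg/kg oral suspension. Pharmacokinetic parameters are mean values with SD.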

SMILES: CC(C)c1cc(Oc2c(Cl)cc(-n3nc(C#N)c(=O)[nH]c3=O)cc2Cl)n[nH]c1=O [RESMETIROM]
- Activity (Oryctolagus cuniculus [1]): Non-toxic
- Activity (Homo sapiens [2]): Non-toxic
- Activity (Rattus norvegicus [3]): Non-toxic
- Activity (Homo sapiens [4]): <=30%
- Activity (Homo sapiens [5]): 20%
- Activity (Oryctolagus cuniculus [6]): Active
- half-life [7]: 3.4 h
- Activity (Homo sapiens [8]): Non-toxic
- Activity (Homo sapiens [9]): Active
- Activity (Homo sapiens [10]): Non-toxic
- AUC [11]: 17400 ng·h/mL
- Activity (Homo sapiens [12]): <=60%
- Activity (Mus musculus [13]): Active
- Activity (Rattus norvegicus [14]): Non-toxic
- bioavailability [15]: 45%
- Activity (Homo sapiens [16]): Non-toxic
- Fu [17]: 0.6%
- IC50 (Cytochrome P450 2C19): > 50 µM
- Activity (Oryctolagus cuniculus [18]): Non-toxic
- Activity (Oryctolagus cuniculus [19]): Active
- clearance [20]: 2.35 mL/min/kg
- Activity (Rattus norvegicus [21]): Active
- Activity (Oryctolagus cuniculus [22]): Active
- IC50 (Cytochrome P450 3A4): > 50 µM
- Tmax [23]: 6 h
- AUC [24]: 38100 ng·h/mL
- half-life [25]: 4.08 h
- Activity (Mus musculus [26]): Non-toxic
- Activity (Homo sapiens [27]): Non-toxic
- Activity (Rattus norvegicus [28]): 0%
- concentration at 6 h [29]: 57 µM
- concentration at 6 h [30]: 94 µM
- Activity (Homo sapiens [31]): 10%
- Activity (Mus musculus [32]): Active
- Activity (Mus musculus [33]): Active
- Cmax (Rattus norvegicus [34]): 1710 ng/mL
- concentration at 6 h [35]: 15.4 µM
- Activity (Mus musculus [36]): Non-toxic
- permeability (Caco-2 [37]): permeable
- permeability (Caco-2 [38]): 1.37 ×10⁻⁶ cm/s
- Vd [39]: 0.422 L/kg
